# Measurements reported in ChEMBL document CHEMBL4261508, “Pyrazolo[3,4-d]pyrimidines as sigma-1 receptor ligands for the treatment of pain. Part 2: Introduction of cyclic substituents in position 4” (Medchemcomm, 2017).
# Calls of active or inactive are those of the source.
# Assays:
# [1] = target: Sigma non-opioid intracellular receptor 1 (Homo sapiens, UniProt Q99720); test: Displacement of [3H]-(+)-pentazocine from recombinant human sigma1 receptor expressed in HEK293 cell membranes after 120 mins by microbeta scintillation counting method
# Sigma non-opioid intracellular receptor 1, sequence (Q99720 whole entry): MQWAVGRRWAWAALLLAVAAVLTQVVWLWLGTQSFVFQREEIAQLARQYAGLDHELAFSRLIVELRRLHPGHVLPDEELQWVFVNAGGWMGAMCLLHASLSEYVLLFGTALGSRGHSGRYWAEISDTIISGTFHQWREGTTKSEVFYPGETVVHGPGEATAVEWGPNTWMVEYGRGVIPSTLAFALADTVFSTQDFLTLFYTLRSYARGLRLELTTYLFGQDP
# [2] = species: Cavia porcellus; test: Displacement of [3H]-DTG from sigma2 receptor in guinea pig brain membranes at 1 uM after 120 mins in presence of sigma1 […] (+)-SKF10047 by microbeta scintillation counting method relative to control; assay type: cell membranes; details: Membrane
# Method in brief: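 σ2R binding in guinea pig brain membranes with [³H]-di-o-tolylguanidine as radioligand. Compound tested at 1 μM as % inhibition. Mean of two determinations.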
# [3] = Stability of the compound assessed as drug degradation at pH 2; assay type: physicochemical; details: buffer
# Method in brief: (§1)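 Chemical stability measured by LC/MS. A 10 mM DMSO stock of compound was diluted into phosphate buffer pH 7.4 or 0.01 M HCl pH 2.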
# [4] = Stability of the compound assessed as drug degradation at pH 7.4; assay type: physicochemical; details: buffer; method in brief: as §1
# [5] = Displacement of [3H]-DTG from sigma2 receptor in guinea pig brain membranes after 120 mins in presence of sigma1 […] (+)-SKF10047 by microbeta scintillation counting method; assay type: cell membranes, Cavia porcellus, Membrane
# [6] = target: T1, CYP1A2 (Homo sapiens, UniProt P05177); test: Inhibition of recombinant human CYP1A2 at 1 uM relative to control; assay type: ADME
# T1 sequence (P05177 whole entry): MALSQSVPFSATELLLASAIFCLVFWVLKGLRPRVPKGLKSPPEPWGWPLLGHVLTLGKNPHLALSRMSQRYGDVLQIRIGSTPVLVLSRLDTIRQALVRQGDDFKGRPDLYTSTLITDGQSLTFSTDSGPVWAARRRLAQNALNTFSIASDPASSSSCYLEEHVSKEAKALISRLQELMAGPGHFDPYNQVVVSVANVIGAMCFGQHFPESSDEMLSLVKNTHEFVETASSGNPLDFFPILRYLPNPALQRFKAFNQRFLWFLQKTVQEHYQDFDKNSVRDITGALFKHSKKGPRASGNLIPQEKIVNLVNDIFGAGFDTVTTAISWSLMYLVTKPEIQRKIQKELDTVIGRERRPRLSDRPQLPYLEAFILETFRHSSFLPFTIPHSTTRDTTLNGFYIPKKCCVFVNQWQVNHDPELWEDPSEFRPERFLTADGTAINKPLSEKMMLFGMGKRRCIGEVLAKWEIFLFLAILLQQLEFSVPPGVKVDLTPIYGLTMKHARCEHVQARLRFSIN
# [7] = target: CYP2C9 (Homo sapiens, UniProt P11712); test: Inhibition of recombinant human CYP2C9 at 1 uM relative to control; assay type: ADME
# CYP2C9, sequence (P11712 whole entry): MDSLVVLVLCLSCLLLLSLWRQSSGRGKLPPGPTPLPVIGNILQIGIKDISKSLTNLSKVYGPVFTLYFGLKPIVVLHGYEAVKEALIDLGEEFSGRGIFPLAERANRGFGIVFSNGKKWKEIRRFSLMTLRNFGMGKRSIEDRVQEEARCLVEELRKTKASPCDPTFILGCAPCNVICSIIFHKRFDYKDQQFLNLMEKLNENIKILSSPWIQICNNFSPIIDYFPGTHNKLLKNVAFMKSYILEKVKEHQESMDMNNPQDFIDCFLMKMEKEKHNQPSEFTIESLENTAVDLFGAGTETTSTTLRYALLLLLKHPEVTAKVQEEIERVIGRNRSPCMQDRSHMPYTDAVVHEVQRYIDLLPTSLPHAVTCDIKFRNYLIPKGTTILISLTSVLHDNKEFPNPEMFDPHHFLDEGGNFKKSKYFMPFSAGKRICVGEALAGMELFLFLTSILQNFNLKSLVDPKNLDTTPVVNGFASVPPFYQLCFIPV
# [8] = target: CYP2C19 (Homo sapiens, UniProt P33261); test: Inhibition of recombinant human CYP2C19 at 1 uM relative to control; assay type: ADME
# CYP2C19, sequence (P33261 whole entry): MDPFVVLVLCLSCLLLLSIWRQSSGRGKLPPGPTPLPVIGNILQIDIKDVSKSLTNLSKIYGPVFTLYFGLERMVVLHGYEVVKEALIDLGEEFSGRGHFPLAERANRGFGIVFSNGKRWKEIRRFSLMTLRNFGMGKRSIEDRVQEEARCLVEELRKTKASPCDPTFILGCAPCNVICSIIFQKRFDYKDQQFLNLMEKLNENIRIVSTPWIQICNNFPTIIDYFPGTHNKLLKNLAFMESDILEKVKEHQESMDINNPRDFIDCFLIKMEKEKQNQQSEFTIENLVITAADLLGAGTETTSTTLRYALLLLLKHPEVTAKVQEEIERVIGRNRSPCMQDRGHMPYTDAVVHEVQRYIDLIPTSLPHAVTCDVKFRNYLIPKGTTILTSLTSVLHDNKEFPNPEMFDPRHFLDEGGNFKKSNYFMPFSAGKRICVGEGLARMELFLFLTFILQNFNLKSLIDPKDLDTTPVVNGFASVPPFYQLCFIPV
# [9] = target: CYP2D6 (Homo sapiens, UniProt P10635); test: Inhibition of recombinant human CYP2D6 at 1 uM relative to control; assay type: ADME
# CYP2D6, sequence (P10635 whole entry): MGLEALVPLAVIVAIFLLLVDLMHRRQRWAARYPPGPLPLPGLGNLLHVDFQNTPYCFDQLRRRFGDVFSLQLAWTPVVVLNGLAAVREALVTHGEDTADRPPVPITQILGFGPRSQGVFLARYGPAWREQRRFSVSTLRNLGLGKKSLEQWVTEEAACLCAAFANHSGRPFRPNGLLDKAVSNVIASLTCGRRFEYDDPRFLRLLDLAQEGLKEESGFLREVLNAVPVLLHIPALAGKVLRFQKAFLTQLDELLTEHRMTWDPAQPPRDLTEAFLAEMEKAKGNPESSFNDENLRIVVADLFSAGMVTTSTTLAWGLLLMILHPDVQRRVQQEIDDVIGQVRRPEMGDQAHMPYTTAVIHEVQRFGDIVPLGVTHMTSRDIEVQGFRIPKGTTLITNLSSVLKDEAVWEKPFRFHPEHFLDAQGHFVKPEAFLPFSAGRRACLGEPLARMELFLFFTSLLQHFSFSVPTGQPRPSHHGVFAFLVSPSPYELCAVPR
# [10] = target: CYP3A4 (Homo sapiens, UniProt P08684); test: Inhibition of recombinant human CYP3A4 at 1 uM relative to control; assay type: ADME
# CYP3A4, sequence (P08684 whole entry): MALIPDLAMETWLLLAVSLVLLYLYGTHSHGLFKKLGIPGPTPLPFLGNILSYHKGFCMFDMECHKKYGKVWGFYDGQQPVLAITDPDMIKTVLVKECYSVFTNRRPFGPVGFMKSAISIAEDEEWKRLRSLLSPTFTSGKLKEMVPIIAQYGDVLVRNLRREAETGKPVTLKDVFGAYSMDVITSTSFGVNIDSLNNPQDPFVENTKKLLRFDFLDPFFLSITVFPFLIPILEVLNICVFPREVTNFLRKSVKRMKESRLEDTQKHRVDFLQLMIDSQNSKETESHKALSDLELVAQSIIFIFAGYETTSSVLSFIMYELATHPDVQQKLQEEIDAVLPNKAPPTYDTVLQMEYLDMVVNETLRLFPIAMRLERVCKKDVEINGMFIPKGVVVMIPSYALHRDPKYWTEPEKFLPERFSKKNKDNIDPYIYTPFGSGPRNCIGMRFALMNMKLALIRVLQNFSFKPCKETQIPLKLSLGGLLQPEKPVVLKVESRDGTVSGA
# [11] = Intrinsic clearance in human liver microsomes assessed as per mg protein at 1 uM after 1 hr in presence of NADPH-generating system by UPLC-MS/MS analysis; assay type: ADME, microsome; details: read-out: CLH
# [12] = Apparent permeability in human Caco2 cells; assay type: ADME, cell-based; details: Caco-2
# [13] = test system: HepG2; test: Cytotoxicity against human HepG2 cells up to 100 uM by MTT assay; assay type: cell-based
# Method in brief: (§2)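 HepG2 cells exposed to compound up to 100 μM. Cytotoxicity read by MTT and by Neutral Red uptake.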
# [14] = test system: HepG2; test: Cytotoxicity against human HepG2 cells up to 100 uM by neutral red uptake assay; assay type: cell-based; method in brief: as §2
# [15] = test system: Salmonella typhimurium; test: Genotoxicity in Salmonella typhimurium TA1535 harboring pSK1002 by […]; assay type: toxicity, organism-based; details: salmonella enterica subsp. enterica serovar typhimurium
# [16] = Thermodynamic solubility of the compound in pH 7.4 phosphate buffer; assay type: physicochemical; details: read-out: Therm_solubility
# [17] = Thermodynamic solubility of the compound in pH 2 phosphate buffer; assay type: physicochemical; details: read-out: Therm_solubility
# [18] = test system: Mus musculus; test: Analgesic activity in formalin-induced nociception CD-1 mouse model assessed as reduction in time spent in licking or biting formalin injected hind paw at 40 mg/kg, ip pretreated for 30 mins followed by formalin stimulation measured up to 5 mins; assay type: functional, organism-based
# [19] = test system: Mus musculus; test: Analgesic activity in formalin-induced nociception CD-1 mouse model assessed as reduction in time spent in licking or biting formalin injected hind paw at 40 mg/kg, ip pretreated for 30 mins followed by formalin stimulation measured after 15 to 30 mins relative to control; assay type: functional; parameters: scale not given: the % may be the effect or the level left
# Method in brief: (§3)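 Mice received drug i.p. (40 mg/kg) or p.o. (80 mg/kg), and formalin was injected intraplantar. Paw licking-biting time in phase II (delayed phase) was scored. Result is % antinociception in treated animals vs vehicle.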
# [20] = test system: Mus musculus; test: Analgesic activity in formalin-induced nociception CD-1 mouse model assessed as reduction in time spent in licking or biting formalin injected hind paw at 80 mg/kg, po pretreated for 30 mins followed by formalin stimulation measured up to 5 mins; assay type: functional, organism-based
# [21] = test system: Mus musculus; test: Analgesic activity in formalin-induced nociception CD-1 mouse model assessed as reduction in time spent in licking or biting formalin injected hind paw at 80 mg/kg, po pretreated for 30 mins followed by formalin stimulation measured after 15 to 30 mins relative to control; assay type: functional; parameters: scale not given: the % may be the effect or the level left; method in brief: as §3
# [22] = test system: Mus musculus; test: Antinociceptive activity in capsaicin-induced nociception pain CD-1 mouse model assessed as increase in paw withdrawal latency at 80 mg/kg, po pretreated for 30 mins followed by capsaicin challenge measured after 15 mins by von frey filament assay relative to control; assay type: functional
# Method in brief: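 Capsaicin test in mice, drug given orally at 80 mg/kg. Mechanical hypersensitivity was read as paw withdrawal latency to upward pressure by von Frey filament. Result is % reduction in drug-treated vs vehicle animals.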
# [23] = test system: Mus musculus; test: Antinociceptive activity in partial sciatic nerve ligation CD-1 mouse model of neuropathic pain assessed as reduction in mechanical hypersensitivity at 80 mg/kg, po administered 8 days post partial sciatic nerve injury measured after 30 mins by von frey filament assay relative to control; assay type: functional; parameters: scale not given: the % may be the effect or the level left
# Method in brief: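 Mice with partial sciatic nerve ligation, drug given orally at 80 mg/kg. Pressure threshold (g) for paw withdrawal to von Frey filament was measured after dosing. It was compared with vehicle response 8 days post-surgery and with pre-ligation baseline to give % reduction of hypersensitivity.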
SMILES,Ki [1] [µM],inhibition [2] [%],Stability [3],Stability [4],other results
CCOc1ccccc1-c1ncnc2c1cnn2CCN1CCCCC1,0.3,81,,,
Cc1cccc(-c2ncnc3c2cnn3CCN2CCCCC2)c1,0.082,82,Stable,Stable,
Cn1cnc(-c2ncnc3c2cnn3CCN2CCCCC2)c1,11.8,,,,
c1ccc(C2CCN(c3ncnc4c3cnn4CCN3CCCCC3)C2)cc1 (stereo not given),0.294,71,,,
Cn1nc(C(F)(F)F)cc1-c1ncnc2c1cnn2CCN1CCCCC1,0.137,,,,
O=C1CCCN1c1ncnc2c1cnn2CCN1CCCCC1,6.19,,,,
c1cncc(-c2ncnc3c2cnn3CCN2CCCCC2)c1,0.926,,,,
Cc1ccc(C)n1-c1ncnc2c1cnn2CCN1CCCCC1,0.74,,,,
Cc1ccc(C)c(-c2ncnc3c2cnn3CCN2CCCCC2)c1,0.063,89,Stable,Stable,
c1cn(-c2ncnc3c2cnn3CCN2CCCCC2)cn1,13.8,,,,
FC(F)(F)c1ccccc1-c1ncnc2c1cnn2CCN1CCCCC1,0.125,86,,,
c1ccc(-c2ncnc3c2cnn3CCN2CCCCC2)nc1,0.634,,,,
Cc1ncccc1-c1ncnc2c1cnn2CCN1CCCCC1,0.732,,,,
Cc1cc(F)ccc1-c1ncnc2c1cnn2CCN1CCCCC1,0.048,86,Stable,Stable,
Fc1ccc(-c2ncnc3c2cnn3CCN2CCCCC2)c(F)c1,0.093,83,Stable,Stable,
CNC1CCN(c2ncnc3c2cnn3CCN2CCCCC2)C1 (stereo not given),25.8,,,,
c1nc(N2CCCCC2)c2cnn(CCN3CCCCC3)c2n1,0.2,67,,,
Clc1ccc(-c2ncnc3c2cnn3CCN2CCCCC2)cc1,0.043,74,Stable,Stable,
Cn1nccc1-c1ncnc2c1cnn2CCN1CCCCC1,,,Stable,Stable,Ki [5]: > 1 µM; inhibition at 1 µM [6]: < 50%; inhibition at 1 µM [7]: < 50%; inhibition at 1 µM [8]: < 50%; inhibition at 1 µM [9]: < 50%; inhibition at 1 µM [10]: < 50%; microsomal CLint at 1 µM [11]: 2.4 µL/min/mg; Papp [12]: 407 nm/s; Activity [13]: Non-Toxic; Activity [14]: Non-Toxic; Activity [15]: Non-Toxic; solubility thermodynamic [16]: 1.5 mg/mL; solubility thermodynamic [17]: 2.4 mg/mL; Activity [18]: Active; Activity [19]: 67%; Activity [20]: Active; Activity [21]: 54%; Activity [22]: 43%; Activity [23]: 46%
c1cc(-c2ncnc3c2cnn3CCN2CCCCC2)ccn1,1.72,,,,
c1ccc(-c2ncnc3c2cnn3CCN2CCCCC2)cc1,0.1,69,,,
Cc1cccc(-c2ncnc3c2cnn3CCN2CCCCC2)n1,0.709,,,,
Fc1ccc(-c2ncnc3c2cnn3CCN2CCCCC2)cc1C(F)(F)F,0.057,87,Stable,Stable,
Cn1cccc1-c1ncnc2c1cnn2CCN1CCCCC1,0.031,,Stable,Stable,
c1nc(-c2cnsc2)c2cnn(CCN3CCCCC3)c2n1,0.475,40,,,
N#Cc1ccc(-c2ncnc3c2cnn3CCN2CCCCC2)cc1,0.558,47,,,
Cc1cc(OCCN2CCOCC2)nn1-c1ccc2ccccc2c1,,,Stable,Stable,Activity [18]: Active; Activity [19]: 50%; Activity [20]: Active; Activity [21]: 66%; Activity [22]: 48%; Activity [23]: 62%
CC(C)(C)C(=O)Nc1ncnc2c1cnn2CCN1CCCCC1,,,Stable,Stable,

# Now from value to molecule, other results behind:
Ki [1] [µM],inhibition [2] [%],Stability [3],Stability [4],SMILES,other results
0.031,95,Stable,Stable,Cc1ccc(Cl)c(-c2ncnc3c2cnn3CCN2CCCCC2)c1,
0.112,73,,,Fc1cc(Cl)ccc1-c1ncnc2c1cnn2CCN1CCCCC1,
0.108,67,,,FC1(F)CCN(c2ncnc3c2cnn3CCN2CCCCC2)CC1,
0.707,,,,Cc1ccncc1-c1ncnc2c1cnn2CCN1CCCCC1,
0.112,,,,COc1ncccc1-c1ncnc2c1cnn2CCN1CCCCC1,
0.715,,,,Cn1cncc1-c1ncnc2c1cnn2CCN1CCCCC1,
0.072,,Stable,Stable,Cc1noc(C)c1-c1ncnc2c1cnn2CCN1CCCCC1,
0.076,92,Stable,Stable,Clc1ccccc1-c1ncnc2c1cnn2CCN1CCCCC1,
0.112,66,,,c1ccc2c(c1)ncn2-c1ncnc2c1cnn2CCN1CCCCC1,
0.095,75,Stable,Stable,Fc1ccc(-c2ncnc3c2cnn3CCN2CCCCC2)cc1,
9.46,,,,Cn1cc(-c2ncnc3c2cnn3CCN2CCCCC2)cn1,
0.035,,Stable,Stable,Clc1ccc(-c2ncnc3c2cnn3CCN2CCCCC2)s1,
0.039,87,Stable,Stable,COc1cc(F)ccc1-c1ncnc2c1cnn2CCN1CCCCC1,
1.83,,,,c1csc(-c2ncnc3c2cnn3CCN2CCCCC2)n1,
0.666,,,,c1ccc2c(-c3ncnc4c3cnn4CCN3CCCCC3)cncc2c1,
0.074,83,Stable,Stable,Cc1ccccc1-c1ncnc2c1cnn2CCN1CCCCC1,
38.3,,,,COc1ccc(-c2ncnc3c2cnn3CCN2CCCCC2)cn1,
0.165,58,,,CC1(C)CCN(c2ncnc3c2cnn3CCN2CCCCC2)C1,
0.802,,,,c1nc(-c2cn[nH]c2)c2cnn(CCN3CCCCC3)c2n1,
23.8,,,,c1coc(-c2ncnc3c2cnn3CCN2CCCCC2)n1,
0.531,58,,,COc1ccc(-c2ncnc3c2cnn3CCN2CCCCC2)cc1,
0.447,,,,Cc1cncc(-c2ncnc3c2cnn3CCN2CCCCC2)c1,
2.91,,,,CC(C)n1cc(-c2ncnc3c2cnn3CCN2CCCCC2)cn1,
